{
  "source": "ChEMBL document CHEMBL5661972",
  "about": "“In vitro biological activity of a novel small-molecule inhibitor of polo-like kinase 1” (Mol Cancer Ther, 2007)",
  "key": {"NHDF [1]": {"test_system": "NHDF", "test": "Induction of cell cycle arrest in human HDF cells assessed as accumulation of cells at S phase at 3 micromol/L incubated for 24 hrs by propidium iodide staining based flow cytometry analysis (reference value: 13.2 %)", "type": "toxicity", "conditions": "3 µM, dose 3 µmol/L", "in_short": "(§1)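 Cells seeded in six-well plates at densities that keep them in log growth (HDF 120,000, 60,000 or 30,000; H460 100,000, 50,000 or 25,000 per well for 24, 48 or 72 h). Treated with 1 or 3 μmol/L. Floating and adherent cells collected, ethanol-fixed, permeabilized with Triton X-100 and stained with propidium iodide. DNA content read by flow cytometry as % singlet cells.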"}, "[2]": {"test": "Cytotoxicity against human HDF cells assessed as outgrowth of cells at 3.3 micromol/L incubated for 72 hrs by methylene blue staining based analysis relative to control", "type": "toxicity, cell-based", "conditions": "HDF cells (NHDF, human dermal fibroblasts), dose 3.3 µmol/L, read-out: Activity", "in_short": "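HDF seeded at 1,300 and H460 at 600 per well in 96-well plates. After 24 h, exposed to vehicle (0.3% DMSO) or compound at 0.37–30 μmol/L for 72 h. Wells were then washed with PBS and refed with drug-free medium containing gentamicin. Regrowth was followed by methylene blue staining at set time points over 13 days in total.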"}, "[3]": {"test": "Inhibition of p53-PLK1 in human HeLa cells assessed as inhibition of p53 phosphorylation at Ser15 residue by ELISA analysis", "type": "cell-based", "in_short": "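HeLa Tet-On cells carrying tet-inducible p53-PLK1 kinase-domain fusion (T210D), induced overnight with 125 ng/mL doxycycline; ten 3-fold dilutions (30–0.00152 μmol/L final, 0.3% DMSO, 5% serum) for 1 h. Lysates captured on anti-p53-coated plates overnight at 4°C; phospho-Ser15 and total p53 detected with HRP secondary/TMB, A450. IC50 from curve fit.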"}, "NCI-H460 [4]": {"test_system": "NCI-H460", "test": "Induction of cell cycle arrest in human NCI-H460 cells assessed as accumulation of cells at >4N phase at 3 micromol/L incubated for 72 hrs by propidium iodide staining based flow cytometry analysis (reference value: 0.9 %)", "type": "functional", "conditions": "dose 3 µmol/L, at 3 µM", "in_short": "as §1"}, "NCI-H460 [5]": {"test_system": "NCI-H460", "test": "Induction of cell cycle arrest in human NCI-H460 cells assessed as accumulation of cells at >4N phase at 1 micromol/L incubated for 24 hrs by propidium iodide staining based flow cytometry analysis (reference value: 1.2 %)", "type": "functional", "conditions": "dose 1 µmol/L, at 1 µM", "in_short": "as §1"}, "NHDF [6]": {"test_system": "NHDF", "test": "Induction of cell cycle arrest in human HDF cells assessed as accumulation of cells at S phase at 1 micromol/L incubated for 48 hrs by propidium iodide staining based flow cytometry analysis (reference value: 4.7 %)", "type": "toxicity", "conditions": "1 µM, dose 1 µmol/L", "in_short": "as §1"}, "NCI-H460 [7]": {"test_system": "NCI-H460", "test": "Induction of cell cycle arrest in human NCI-H460 cells assessed as accumulation of cells at G1 phase at 1 micromol/L incubated for 24 hrs by propidium iodide staining based flow cytometry analysis (reference value: 45.5 %)", "type": "functional", "conditions": "dose 1 µmol/L, at 1 µM", "in_short": "as §1"}, "[8]": {"test": "Selectivity ratio of IC50 for cytotoxicity against human HDF cells to IC50 for antiproliferative activity against human NCI-N87 cells", "type": "toxicity, cell-based", "conditions": "HDF cells versus NCI-N87 cells, read-out: Ratio IC50"}, "[9]": {"test": "Selectivity ratio of IC50 for cytotoxicity against human HDF cells to IC50 for antiproliferative activity against human NCI-H460 cells", "type": "toxicity, cell-based", "conditions": "HDF cells versus NCI-H460 cells, read-out: Ratio IC50", "in_short": "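HDF (5,000/well) and H460 (2,000/well) cells exposed 3 days to 3-fold dilutions (30–0.00152 μmol/L) in medium with 5% FBS, gentamicin and 0.3% DMSO (low-glucose DMEM for HDF, RPMI 1640 for H460); vehicle controls growing logarithmically. IC50 from each line gives the HDF/H460 ratio.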"}, "NCI-H460 [10]": {"test_system": "NCI-H460", "test": "Induction of cell cycle arrest in human NCI-H460 cells assessed as accumulation of cells at S phase at 1 micromol/L incubated for 72 hrs by propidium iodide staining based flow cytometry analysis (reference value: 17.8 %)", "type": "functional", "conditions": "dose 1 µmol/L, at 1 µM"}, "NCI-H460 [11]": {"test_system": "NCI-H460", "test": "Induction of cell cycle arrest in human NCI-H460 cells assessed as accumulation of cells at G2-M phase at 1 micromol/L incubated for 72 hrs by propidium iodide staining based flow cytometry analysis (reference value: 18.2 %)", "type": "functional", "conditions": "dose 1 µmol/L"}, "NCI-H460 [12]": {"test_system": "NCI-H460", "test": "Induction of cell cycle arrest in human NCI-H460 cells assessed as accumulation of cells at >4N phase at 3 micromol/L incubated for 48 hrs by propidium iodide staining based flow cytometry analysis (reference value: 0.9 %)", "type": "functional", "conditions": "dose 3 µmol/L, at 3 µM", "in_short": "as §1"}, "NCI-H460 [13]": {"test_system": "NCI-H460", "test": "Induction of cell cycle arrest in human NCI-H460 cells assessed as accumulation of cells at G1 phase at 1 micromol/L incubated for 72 hrs by propidium iodide staining based flow cytometry analysis (reference value: 58.2 %)", "type": "functional", "conditions": "dose 1 µmol/L, at 1 µM", "in_short": "as §1"}, "NHDF [14]": {"test_system": "NHDF", "test": "Induction of cell cycle arrest in human HDF cells assessed as accumulation of cells at Sub-2N phase at 3 micromol/L incubated for 72 hrs by propidium iodide staining based flow cytometry analysis (reference value: 0.7 %)", "type": "toxicity", "conditions": "3 µM, dose 3 µmol/L", "in_short": "as §1"}, "NHDF [15]": {"test_system": "NHDF", "test": "Induction of cell cycle arrest in human HDF cells assessed as accumulation of cells at >4N phase at 1 micromol/L incubated for 24 hrs by propidium iodide staining based flow cytometry analysis (reference value: 2.4 %)", "type": "toxicity", "conditions": "1 µM, dose 1 µmol/L", "in_short": "as §1"}, "[16]": {"biological_target": "Proto-oncogene tyrosine-protein kinase Src (Homo sapiens, UniProt P12931)", "sequence (P12931 2-536 limits assumed)": "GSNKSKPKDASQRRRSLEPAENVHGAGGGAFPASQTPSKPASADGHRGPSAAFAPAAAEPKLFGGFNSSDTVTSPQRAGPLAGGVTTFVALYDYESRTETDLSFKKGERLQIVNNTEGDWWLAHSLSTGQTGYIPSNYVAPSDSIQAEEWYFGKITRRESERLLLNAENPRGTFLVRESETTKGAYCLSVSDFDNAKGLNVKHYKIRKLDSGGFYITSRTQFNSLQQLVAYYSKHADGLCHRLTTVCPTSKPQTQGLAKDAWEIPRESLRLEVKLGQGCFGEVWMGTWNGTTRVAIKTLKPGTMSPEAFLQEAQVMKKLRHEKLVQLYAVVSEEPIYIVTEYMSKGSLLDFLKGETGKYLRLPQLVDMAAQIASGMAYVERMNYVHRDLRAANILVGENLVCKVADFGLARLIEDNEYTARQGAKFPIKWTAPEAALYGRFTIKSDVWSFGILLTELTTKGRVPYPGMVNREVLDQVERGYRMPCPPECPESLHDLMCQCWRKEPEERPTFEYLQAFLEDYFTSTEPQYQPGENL", "test": "Inhibition of c-src (unknown origin)"}, "NCI-H460 [17]": {"test_system": "NCI-H460", "test": "Induction of cell cycle arrest in human NCI-H460 cells assessed as accumulation of cells at Sub-2N phase at 3 micromol/L incubated for 72 hrs by propidium iodide staining based flow cytometry analysis (reference value: 2.1 %)", "type": "functional", "conditions": "dose 3 µmol/L, at 3 µM"}, "NHDF [18]": {"test_system": "NHDF", "test": "Induction of cell cycle arrest in human HDF cells assessed as accumulation of cells at >4N phase at 1 micromol/L incubated for 72 hrs by propidium iodide staining based flow cytometry analysis (reference value: 1.4 %)", "type": "toxicity", "conditions": "1 µM, dose 1 µmol/L", "in_short": "as §1"}, "NHDF [19]": {"test_system": "NHDF", "test": "Induction of cell cycle arrest in human HDF cells assessed as accumulation of cells at G2-M phase at 1 micromol/L incubated for 48 hrs by propidium iodide staining based flow cytometry analysis (reference value: 14.3 %)", "type": "toxicity", "conditions": "1 µM, dose 1 µmol/L", "in_short": "as §1"}, "[20]": {"test": "Selectivity ratio of IC50 for cytotoxicity against human HDF cells to IC50 for antiproliferative activity against human BT-474 cells", "type": "toxicity, cell-based", "conditions": "HDF cells versus BT-474 cells, read-out: Ratio IC50"}, "NCI-H460 [21]": {"test_system": "NCI-H460", "test": "Induction of cell cycle arrest in human NCI-H460 cells assessed as accumulation of cells at >4N phase at 1 micromol/L incubated for 48 hrs by propidium iodide staining based flow cytometry analysis (reference value: 0.9 %)", "type": "functional", "conditions": "dose 1 µmol/L, at 1 µM", "in_short": "as §1"}, "[22]": {"test": "Inhibition of EGFR (unknown origin)", "design": "species or system Homo sapiens"}, "NCI-H460 [23]": {"test_system": "NCI-H460", "test": "Induction of cell cycle arrest in human NCI-H460 cells assessed as accumulation of cells at S phase at 3 micromol/L incubated for 24 hrs by propidium iodide staining based flow cytometry analysis (reference value: 23.2 %)", "type": "functional", "conditions": "dose 3 µmol/L, at 3 µM"}, "NCI-H460 [24]": {"test_system": "NCI-H460", "test": "Induction of cell cycle arrest in human NCI-H460 cells assessed as accumulation of cells at G1 phase at 3 micromol/L incubated for 48 hrs by propidium iodide staining based flow cytometry analysis (reference value: 50.9 %)", "type": "functional", "conditions": "dose 3 µmol/L, at 3 µM"}},
  "note": "pIC50: −log10 of the molar value.",
  "data": [
    {"smiles": "COc1cc2ncn(-c3cc(OCc4ccccc4C(F)(F)F)c(C(N)=O)s3)c2cc1OC", "note": "[GW843682X]", "values": [
      {"measurement": "Activity", "setting": "NHDF [1]", "result": 4.2, "unit": "%"},
      {"measurement": "viability at 72 h, 3.3 µM", "setting": "[2]", "result": "~30", "unit": "%"},
      {"measurement": "pIC50", "setting": "[3]", "result": 6.85},
      {"measurement": "Activity", "setting": "NCI-H460 [4]", "result": 51, "unit": "%"},
      {"measurement": "Activity", "setting": "NCI-H460 [5]", "result": 5.1, "unit": "%"},
      {"measurement": "Activity", "setting": "NHDF [6]", "result": 7.4, "unit": "%"},
      {"measurement": "Activity", "setting": "NCI-H460 [7]", "result": 27.3, "unit": "%"},
      {"measurement": "selectivity ratio", "setting": "[8]", "result": "> 10"},
      {"measurement": "selectivity ratio", "setting": "[9]", "result": "> 10"},
      {"measurement": "Activity", "setting": "NCI-H460 [10]", "result": 2.8, "unit": "%"},
      {"measurement": "Activity", "setting": "NCI-H460 [11]", "result": 10.6, "unit": "%"},
      {"measurement": "Activity", "setting": "NCI-H460 [12]", "result": 35.9, "unit": "%"},
      {"measurement": "Activity", "setting": "NCI-H460 [13]", "result": 2.5, "unit": "%"},
      {"measurement": "Activity", "setting": "NHDF [14]", "result": 9.1, "unit": "%"},
      {"measurement": "Activity", "setting": "NHDF [15]", "result": 3.5, "unit": "%"},
      {"measurement": "pIC50", "setting": "[16]", "result": "< 5.00"},
      {"measurement": "Activity", "setting": "NCI-H460 [17]", "result": 30, "unit": "%"},
      {"measurement": "Activity", "setting": "NHDF [18]", "result": 3.5, "unit": "%"},
      {"measurement": "Activity", "setting": "NHDF [19]", "result": 27, "unit": "%"},
      {"measurement": "selectivity ratio", "setting": "[20]", "result": "> 10"},
      {"measurement": "Activity", "setting": "NCI-H460 [21]", "result": 29, "unit": "%"},
      {"measurement": "pIC50", "setting": "[22]", "result": "< 5.00"},
      {"measurement": "Activity", "setting": "NCI-H460 [23]", "result": 8.4, "unit": "%"},
      {"measurement": "Activity", "setting": "NCI-H460 [24]", "result": 7.5, "unit": "%"}
    ]}
  ]
}
